# Laboratory results from the EternaBench riboswitch data.
# Test system: MS2 coat protein
# Assay: apparent Kd, MS2 coat protein; higher = weaker binding; RNA-MaP array; FMN 200 µM where present
# In short: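 Apparent Kd: the median of filtered binding-curve fits from single clusters. Designs were transcribed on Illumina sequencing-chip clusters by stalled E. coli RNA polymerase and titrated with SNAP-549-labelled MS2 coat protein from 0.7 or 1.5 nM, doubling to 3 µM, in 100 mM Tris-HCl pH 7.5, 80 mM KCl, 4 mM MgCl2, BSA, DTT, yeast tRNA and Tween-20. Each series ran without and then with constant ligand, and green signal was normalised to red-channel RNA signal and control-cluster median Fmax.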
# [1] = designed as: OFF switch for flavin mononucleotide, no ligand
# [2] = ligand present: flavin mononucleotide, designed as: OFF switch for flavin mononucleotide
# [3] = designed as: ON switch for flavin mononucleotide, no ligand
# [4] = ligand present: flavin mononucleotide, designed as: ON switch for flavin mononucleotide
Sequence,apparent Kd [1] [nM],apparent Kd [2] [nM],apparent Kd [3] [nM],apparent Kd [4] [nM]
GGAGAUACAUGAGGAUCACCCAUGUAGGAUAUCUAGUAUAUAUAUGGCGAAAGCCAUAUAUAUAUAGAGAAGGGCGUACACACC,9,7.91,,
GCGUUAGAAACACAUGUAUUACAUGAGGAUCACCCAUGUUACUAGGAUAUGUAUUAGAAUUUACAACAGAAGGAGUAAGAACGC,10.8,14.6,,
UAAGAUUAUUGAGGAUAUGGUAAUUUUUAUUAACCAGAAGGCAAACUCAACAUGAGGAUCACCCAUGUAUAAAGGGUAUUAGUU,68,63.4,,
GUAGCAUACCGAGGAUAUUCAUAUAAUAAGUAAACAUGAGGAUCACCCAUGUAGCGAAAGCCUUGGGAGAAGGCGGAAUGCUAC,,,346,52
AUGUACCGGUGAGGAUAUUUUUAAUAGAGCUUUAUGAUAUACAUGAGGAUCACCCAUGUUACGUUAAAGAAGGCAUCGGAUUAA,21,15.9,,
GUUAUGCGAGGAUAUACAUGAGGAUCACCCAUGUAAUCUGGUGGCGUGAAAAUAAAGUGUAGAAGGCGCUGACC,17.6,31.9,,
GGAGCCGGUACUGAGGAUAUUCAUAUUAAAACAUGAGGAUCACCCAUGUAGGCCAGAAGGCCUUGGGAGAAGGCAGACCAGCUCG,,,391,26.7
CAGUACUGAGGAUAUACAUGAGGAUCACCCAUGUGCUUCAGCUAGGAUACUAGCAUUAGUAGAAGGCAGUACUG,10.9,64.1,,
GGGUACAUCGGAGGAUAUCAGGUAAAUACAUGAGGAUCACCCAUGUCGAUGGAGACAUCGGAGAUUGAGAAGGCCGAUGUACCG,,,7.6,5.13
CGGACCCGAGGAUAUCGUAAACCCGACAUGAGGAUCACCCAUGUCAUCCUCACGGCGCCACGAGAAGGCGGUGUUA,24.2,75.7,,
AGUGUCAUCGAGAAGGCCUCAUGAACAUGAGGAUCACCCAUGUAAUAUGGGAGGAUAUCGAUGAUACAGCUACGUUUCGUAGCA,,,51.4,33.9
CAGUACUGAGGAUAUACAUGAGGAUCACCCAUGUGUUCCAGCUAGGAAACUAGCGAAAGUAGAAGGCAGUACUG,23.3,551,,
AUCAGCUCGUCAGGAUAUACGUCACUGCGUCAGGAGUGUGGUAAGAUCACAUGAGGAUCACCCAUGUAGAAGGGACGAGCUGAU,16.6,298,,
UUUGUCUGUGUGAGGAUAUACUUGUUUGGGUUUUUGUAGAAGGCACAUGAGGAUCACCCAUGUAUUUUGUUGUG,58.3,75.5,,
GUGUAGAUAGGAUAUGCUUUGAGCCUACGAAAGUACGCUCGACAUGAGGAUCACCCAUGUAGAAGGGUUUACAC,119,58.9,,
GAUCUGUGGCUUUCGCUUUGUUCACAUGAGGAUCACCCAUGUAGAAGGUAGCGGUUGAAAUUCGCUGAGGAUAUACAUAGGUGC,24.4,52.7,,
GGGAAGUUAGGAUAUGCUGCUCGUCACUUGCGUGAUGAGUAGCAGAAGGAACAUGAGGAUCACCCAUGUAAAAA,31.9,37.6,,
UUAAUGAUGUUAGGAUAUACAUGAGGAAUCCUCGUAGAAGGAACAUGACAUGAGGAUCACCCAUGUAACGCUCCGUAGAGCGUA,,,70.2,94.3
UUGUCUCAUGAGAAGGACAUGAGGAUCACCCAUGUAGGAUAUCAUGGGUCAGUGGAAUUGAAUCUUCGGAUUCAAUAACUCUAC,,,15,7
UUAUCUUGUCAAGGAUAUGUAGUAUUGAUCUGAAAACAUGAGGAUCACCCAUGUAUACGGUGGGAACAGAAGGUGAAUGUUGAA,679,670,,
AGUAACAGAGGAUAUACUGUUUUAUGUGUUUGUUAUUUUGAACAUGAGGAUCACCCAUGUAGAAGGCUGAAUAA,22.2,21.3,,
UGUAGUUACGUAGGAUAUCCACGGGCACCCGUAGGAGAAGGACGCUGGACAUGAGGAUCACCCAUGUAUAGAUGGGUGCCUUUC,125,206,,
CUCUUGUAAGGAUAUCUGACAAGUGACGAAAGUCACAGUUCAGAGAAGGUACAUGAGGAUCACCCAUGUAGAAC,76.7,64.4,,
CAGACACAUGAGGAUCACCCAUGUGAGGAUAUGCGUACGUUGUCCGUAGGCGACGUGCGCAGAAGGCACAAAGG,73.4,104,,
AGUACCAUGUAGAAGGGAUAUCUGAUUCAGAUAUCAGGAUAUACAUGAGGAUCACCCAUGUAAAUGUACUGCACGAGAGUGCAA,14.7,50.2,,
AACAUACUAUACAUGAGGAUCACCCAUGUUUGGGCACUGUACAGAAGGCACGGGCAAAUGCGAGGUGAGGAUAUGUAGUUAGUG,,,64.8,18.8
GUGGCUCCCACAGGAUAUCCACAUGAGGAUCACCCAUGUCUAAUUAACAAAGGAGAAGGGUGGGACAACUCUGGUGACUGAGAG,,,28.9,5.45
CCUCUACAUGAGGAUCACCCAUGUGAGGAUAUAAGAUUGCGAAUUCCGCACUACGGUCUUAGAAGGCGCGUGGA,16.4,30.5,,

Sequence,apparent Kd [1] [nM],apparent Kd [2] [nM],apparent Kd [3] [nM],apparent Kd [4] [nM]
GUACGUGGACAGAAGGUGACAUGAGGAUCACCCAUGUUAGUUCGGGUACGAGCGAUCCGCGUGAUUGAGGAUAUGUCUGCGGGC,69.1,175,,
AUUCAACAUGAGGAUCACCCAUGUGAGGAUAUCGUAUACUACUGUUGCAAUACUUAGACGAGAAGGCACACCGU,18.9,25.1,,
GUCAGAUCGUGAGGAUAUACAACACUGCUUCGGCAGUGUAUUAAGAUCACAUGAGGAUCACCCAUGUAGAAGGCACGAGCUGAU,13.3,236,,
UUACCUUAUGAGAAGGCGGUCAUGAAACAUGAUCGAGGAUAUCAUGUAAACAUGAGGAUCACCCAUGUAUGGGUAUUAUGGUAA,,,395,53.7
ACGGUGGUCACAGGAUAUCCGGCCCGCGUGGCCGGAGAAGGGUGACUCAGAACCACAUGAGGAUCACCCAUGUGCCUUGCCGUA,,,102,35.5
GUCAGCUCGUGAGGAUAUACAUGUGCUGGAAACAGCACUAAAGAUUUCACAUGAGGAUCACCCAUGUAGAAGGCACGAGCUGAU,16.1,38,,
UGAUCUUUUGUUAGGAUAUGCUGUUUUUUUUUUCAGCAGAAGGGACAUGAGGAUCACCCAUGUUUUGUCAUAAA,12.4,24.9,,
UGGUACUAGCGAGGAUAUGGGAAGAUACAUGAGGAUCACCCAUGUUUAAGAAUGCCGAGAGGCAACUAGAAGGCCCUAGUACCU,,,456,69.4
CCUCGACAUGAGGAUCACCCAUGUCAGGAUAUUGUGUAUCGGGUUUUUUACGGAAAGGCGAGAAGGGAUGUGUG,18.4,16.9,,
CUGCGACGGUGCACAAGUGGACGGAGAAGGCAGACAUGAGGAUCACCCAUGUGAGCCUGCUAUUCUGAGGAUAUCCGUUCACAC,36,213,,
CCUCUGUGAGGAUAUCUAGAGUAGGCUGACAAUGUCAUUCAGGAGAAGGUACAUGAGGAUCACCCAUGUUCGGC,24.4,56.3,,
CCUCAGAACAAGAAGGUGGGAGAAGAGUAUAACUAAGGAUAUUGAAAGGGAUGAACAUGAGGAUCACCCAUGUAAGGAAUCGUG,52.8,40.9,,
UUUAAGCGAGGAUAUACAUGAGGAUCACCCAUGUCAAGUAUUCUUGACGCCGUGCUCUGUAGAAGGCGCAAUUA,65.2,522,,
GUAGCAAUCGGAGGAUAUGGGUUGAUAACAUGAGGAUCACCCAUGUUAAUACUAGAAGGCCGAUUGCUACAAGAGCGAAAGCUC,,,31.4,6.39
CGGUUGCGAGGAUAUAUGACAUGUUGCGCCGGAACUCCGCCACAUGAGGAUCACCCAUGUAGAAGGCGCAACUU,14.4,15.3,,
UUAGCAUACCGAGGAUAUUCAUAUAAUAAAUAAACAUGAGGAUCACCCAUGUGGCGAAAGCCUAGGGAGAAGGCGGAAUGCUAA,,,220,21.9
UUACGUCACAUUUACAUGAGGAUCACCCAUGUCGAAAGACAUGAGGAUAUGCUACCUAAUUGGUAGCAGAAGGCAUGGACGUCG,,,834,81.1
GCUGACGUAGGAUAUCAAUAGCCUCACAUGAGGAUCACCCAUGUCGGUAGGUGUACUGGAUGAGAAGGACGUCGUU,38.3,23.9,,
CCAGAGACAUAAGGAUAUCGAGUGGAAUACACUCGAGAAGGUAUGUGAAAACAUGAGGAUCACCCAUGUGAUCAAUACUCUGGA,,,19.4,20.2
GUUAAACAUGAGGAUCACCCAUGUAAGGAUAUGCUGCGGUCGCGCUGACGUGACUGCAGCAGAAGGUACAAUUG,100,77.4,,
UUUUAGGGAGGAUAUACAUUUUUUUUAUUAUCCUCAUUAAUACAUGAGGAUCACCCAUGUAGAAGGCCCAUUUU,39.2,164,,
GCUGACGAUGUAGGAUAUCAGUAUAAUAAAUACUGAGAAGGACAUGAGGAUCACCCAUGUAAACUCCGUCAGCAGAGGAAACUC,19.6,24.1,,
UGGUGAGUCAAGAAGGACAUGAGGAUCACCCAUGUAGGAUAUUGGCGUCACGGCUCCAAUACGUACAUGUGGGACGGUCAAAGG,,,48.6,16.5
AAAAGACAUGAGGAUCACCCAUGUCAAAACGUGGGAGGAUAUGUAUGGAAACCAGACUGUACAGAAGGCCUCUGUC,,,41.7,131
CUAAAGCAUGUAGGAUAUGCGUGGCGAAGCUAUGCAGAAGGACAUGAGGAUCACCCAUGUCUUUCCGUCUGCGUACAGACGGAA,19.1,52.4,,
UCACGGGAUUGAGGAUAUAUUUAAAUUUUUACAAUAGAAGGCAAAUUUUUAGUUUUUUCACUUUACAUGAGGAUCACCCAUGUU,28.8,24.5,,
UUGUUAUAUGUAGGAUAUGCGUGUUAUUAUUAUGCAGAAGGACAUGAGGAUCACCCAUGUGUAUUAUUAUUAUAUAUUAUAUAU,20.3,18.1,,
